Data taken from ChEMBL document CHEMBL5724801, “EUbOPEN Chemogenomics Library - Multiplex” (2024).
Where “and” joins values, the source holds several entries; their conditions need not be identical. Identical values can stand only once.

Columns and labels:
HEK-293T = assay: Multiplex assay against HEK293T; assay type: toxicity, cell-based; conditions: human
In short: (§1)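 Compound was added to live cells that had been stained at seeding with Hoechst33342, BioTracker Green Microtubule Cytoskeleton Dye, MitoTracker Red and Annexin V Alexa Fluor 680, and imaging followed on a CQ1 microscope at 37°C and 5% CO2. CellPathfinder machine-learning gating divided cells into Hoechst high-intensity objects or normal cells, normal cells into healthy, pyknosed or fragmented nuclei, and pyknosed cells into mitotic or apoptotic. Tubulin, mitochondrial-mass and membrane-permeability phenotypes are per cents of healthy-nucleus cells.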

U2OS = assay: Multiplex assay against U2OS; assay type: toxicity, cell-based; conditions: human; in short: as §1
[1] = 24 h, 1 µM, compound concentration 1 uM
[2] = 24 h, 10 µM, compound concentration 10 uM
[3] = 48 h, 1 µM, compound concentration 1 uM
[4] = 48 h, 10 µM, compound concentration 10 uM
[5] = 12 h, 1 µM, compound concentration 1 uM
[6] = 12 h, 10 µM, compound concentration 10 uM

**Q.** Which results are given for `FC(F)(F)c1ccccc1-c1cc(C(F)(F)F)c2[nH]c(C3=NOC4(CCCCC4)C3)nc2c1`?
**A.** Population Mitotic Cells (%) (HEK-293T; [1]): 89.11% and 84.47%; Population Normal (%) (HEK-293T; [1]): 100%; Population Tubulin-Different-Phenotype (%) (HEK-293T; [1]): 18.29% and 21.62%; Population Apoptotic (%) (HEK-293T; [2]): 37.98% and 40%; Population Fragmented Nuclei (%) (HEK-293T; [2]): 1.06% and 5.51%; Population Hoechst High Intensity Objects (%) (HEK-293T; [2]): 0.7% and 0%; Population Membrane Permeable-Phenotype (%) (HEK-293T; [2]): 0.66% and 0%; Population Mitochondria Different-Phenotype (%) (HEK-293T; [2]): 57.89% and 50%; Population Mitotic Cells (%) (HEK-293T; [2]): 62.02% and 60%; Population Normal (%) (HEK-293T; [2]): 99.3% and 100%; Population Pyknosed Nuclei (%) (HEK-293T; [2]): 45.42% and 86.61%; Population Tubulin-Different-Phenotype (%) (HEK-293T; [2]): 72.37% and 30%; Total Cell Count (HEK-293T; [2]): 286 and 127; Population Fragmented Nuclei (%) (HEK-293T; [3]): 2% and 1.31%; Population Healthy Nuclei (%) (HEK-293T; [3]): 85.85% and 52.94%; Population Hoechst High Intensity Objects (%) (HEK-293T; [3]): 0%; Population Membrane Permeable-Phenotype (%) (HEK-293T; [3]): 4.66% and 2.47%; Population Mitochondria Different-Phenotype (%) (HEK-293T; [3]): 18.43% and 25.93%; Population Mitotic Cells (%) (HEK-293T; [3]): 94.52% and 78.57%; Population Normal (%) (HEK-293T; [3]): 100%; Population Apoptotic (%) (HEK-293T; [4]): 29.75% and 35.21%; Population Fragmented Nuclei (%) (HEK-293T; [4]): 1.37% and 5.17%; Population Healthy Nuclei (%) (HEK-293T; [4]): 74.95% and 33.62%; Population Hoechst High Intensity Objects (%) (HEK-293T; [4]): 0%; Population Membrane Permeable-Phenotype (%) (HEK-293T; [4]): 3.92% and 2.56%; Population Mitochondria Different-Phenotype (%) (HEK-293T; [4]): 79.11% and 61.54%; Population Mitotic Cells (%) (HEK-293T; [4]): 70.25% and 64.79%; Population Normal (%) (HEK-293T; [4]): 100%; Population Pyknosed Nuclei (%) (HEK-293T; [4]): 23.68% and 61.21%; Population Apoptotic (%) (U2OS; [5]): 48.57% and 27.27%; Population Fragmented Nuclei (%) (U2OS; [5]): 2.24% and 1.95%; Population Healthy Nuclei (%) (U2OS; [5]): 87.96% and 83.77%; Population Hoechst High Intensity Objects (%) (U2OS; [5]): 0%; Population Membrane Permeable-Phenotype (%) (U2OS; [5]): 1.91% and 5.43%; Population Mitochondria Different-Phenotype (%) (U2OS; [5]): 0.32% and 6.98%; Population Mitotic Cells (%) (U2OS; [5]): 51.43% and 72.73%; Population Normal (%) (U2OS; [5]): 100%; Population Pyknosed Nuclei (%) (U2OS; [5]): 9.8% and 14.29%; Population Tubulin-Different-Phenotype (%) (U2OS; [5]): 0.96% and 0%; Total Cell Count (U2OS; [5]): 357 and 154; Population Apoptotic (%) (U2OS; [6]): 51.92% and 25%; Population Fragmented Nuclei (%) (U2OS; [6]): 1.81% and 6.56%; Population Healthy Nuclei (%) (U2OS; [6]): 82.53% and 69.4%; Population Hoechst High Intensity Objects (%) (U2OS; [6]): 0%; Population Membrane Permeable-Phenotype (%) (U2OS; [6]): 18.61% and 23.62%; Population Mitotic Cells (%) (U2OS; [6]): 48.08% and 75%; Population Normal (%) (U2OS; [6]): 100%; Population Pyknosed Nuclei (%) (U2OS; [6]): 15.66% and 24.04%; Population Tubulin-Different-Phenotype (%) (U2OS; [6]): 21.17% and 11.81%; Total Cell Count (U2OS; [6]): 332 and 183; Population Apoptotic (%) (U2OS; [1]): 53.33% and 54.17%; Population Fragmented Nuclei (%) (U2OS; [1]): 0.65% and 0%; Population Healthy Nuclei (%) (U2OS; [1]): 89.61% and 86.59%; Population Hoechst High Intensity Objects (%) (U2OS; [1]): 0%; Population Membrane Permeable-Phenotype (%) (U2OS; [1]): 1.69% and 5.16%; Population Mitochondria Different-Phenotype (%) (U2OS; [1]): 0.24% and 8.39%; Population Mitotic Cells (%) (U2OS; [1]): 46.67% and 45.83%; Population Normal (%) (U2OS; [1]): 100%; Population Pyknosed Nuclei (%) (U2OS; [1]): 9.74% and 13.41%; Population Tubulin-Different-Phenotype (%) (U2OS; [1]): 1.93% and 0.65%; Total Cell Count (U2OS; [1]): 462 and 179; Population Apoptotic (%) (U2OS; [2]): 41.86% and 43.75%; Population Fragmented Nuclei (%) (U2OS; [2]): 2.02% and 5.56%; Population Healthy Nuclei (%) (U2OS; [2]): 76.26% and 70.2%; Population Hoechst High Intensity Objects (%) (U2OS; [2]): 0%; Population Mitotic Cells (%) (U2OS; [2]): 58.14% and 56.25%; Population Normal (%) (U2OS; [2]): 100%; Population Pyknosed Nuclei (%) (U2OS; [2]): 21.72% and 24.24%; Population Tubulin-Different-Phenotype (%) (U2OS; [2]): 24.17% and 12.95%; Total Cell Count (U2OS; [2]): 396 and 198; Population Apoptotic (%) (U2OS; [3]): 45.78% and 50%; Population Fragmented Nuclei (%) (U2OS; [3]): 2.67% and 2.11%; Population Healthy Nuclei (%) (U2OS; [3]): 87.27% and 85.96%; Population Hoechst High Intensity Objects (%) (U2OS; [3]): 0.12% and 0%; Population Membrane Permeable-Phenotype (%) (U2OS; [3]): 0.69% and 1.63%; Population Mitochondria Different-Phenotype (%) (U2OS; [3]): 0.28% and 8.16%; Population Mitotic Cells (%) (U2OS; [3]): 54.22% and 50%; Population Normal (%) (U2OS; [3]): 99.88% and 100%; Population Pyknosed Nuclei (%) (U2OS; [3]): 10.06% and 11.93%; Population Tubulin-Different-Phenotype (%) (U2OS; [3]): 1.53% and 0.82%; Total Cell Count (U2OS; [3]): 826 and 285; Population Apoptotic (%) (U2OS; [4]): 40.68% and 58.46%; Population Fragmented Nuclei (%) (U2OS; [4]): 3.58% and 4.76%; Population Healthy Nuclei (%) (U2OS; [4]): 78.04% and 69.44%; Population Hoechst High Intensity Objects (%) (U2OS; [4]): 0%; Population Mitotic Cells (%) (U2OS; [4]): 59.32% and 41.54%; Population Normal (%) (U2OS; [4]): 100%; Population Pyknosed Nuclei (%) (U2OS; [4]): 18.38% and 25.79%; Population Tubulin-Different-Phenotype (%) (U2OS; [4]): 19.56% and 20.57%; Total Cell Count (U2OS; [4]): 642 and 252
